Rows were chosen to be rich in hits. Some 3% of all compounds tested hit in one or more screens of this group.
CendR NRP1 mod: NRP-1/CendR interaction modulation; actives 0.85% (n = 360,000); FAM-RPARPAR peptide binding to NRP-1, fluorescence polarization; AID 602438; O14786; inhibition, % at 25 µM;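 active = inhibition or corrected inhibition above about 18%, plus a signal ratio from 0.5 to 1.5, limit read from the data, passing the limit was not always enough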
KLK7 zymogen act: activators of human kallikrein-7 zymogen; P49862; purified proKLK7, EDANS-DABCYL substrate fluorescence; 100% is mature enzyme control, 0% vehicle; activation, % at 7 µM; actives 0.9% (n = 370,000); AID 652039;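 active = activation above the mean of all tested compounds plus 3 SD, computed per campaign excluding outliers beyond control limits, cut at about 13% in these data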
PLC-beta3 inh: blocks human PLC-beta3 enzyme activity. Q01970. Purified PLC-beta3, fluorogenic substrate, fluorescence. inhibition, % at 12.2 µM. actives 0.18% (n = 370,000). AID 720704; in the data active = inhibition above about 11%;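 note: 0% = median of compound wells on plate and 100% = full blocker control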
Tn7 DDE FP: inhibitors of Tn7 peptide binding to human fibrin DD(E) | FP displacement of FITC-Tn7 peptide from fibrin DD(E); 0% = median of compound wells per plate | actives 0.13% (n = 370,000) | inhibition, % at 8.3 µM | P02675;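 active = inhibition above the mean of compounds falling within the control limits plus 3 SD of them, cut at about 14% in these data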;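 note: 0% = plate median of compound wells and 100% = 10 µM Aha-Tn7 peptide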
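Test system – human fibrin DD(E) · Times – 10 min preincubation, 3 h with tracer, room temperature · Detection – fluorescence polarization of the labelled Tn7 tracer · Measure – percent inhibition normalized to high-control wells · Benchmarks – high control wells with 10 µM unlabelled Aha-Tn7 peptide (full inhibition) · Repeats – singlicate testing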
PLCg1 inh: inhibitors of human phospholipase C gamma1 | P19174 | purified PLC-gamma1, fluorogenic substrate, fluorescence | inhibition, % at 12.2 µM | actives 0.84% (n = 370,000) | AID 720700; in the data active = inhibition above about 9.5%
DDE Tn6 FP inh: disrupts Tn6 cyclic peptide binding to fibrin D-Dimer-E complex. AID 720509. inhibition, % at 8.3 µM. P02675. Fibrin DD(E) TRITC-Tn6 fluorescence polarization displacement. actives 0.21% (n = 370,000);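 active = inhibition above a per-campaign cutoff: mean of compounds within control limits plus 3 SD, cut at about 15% in these data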;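 note: 0% = median of all compound wells on the plate and 100% = blocking peptide control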
DDE Tn7 confirm: DD(E)-Tn7 binding inhibition, FP confirmation; shares compounds with Tn7 DDE FP; FP displacement of TRITC-Tn7 peptide from DD(E); 0% set at plate's compound-well median; actives 5% (n = 460); inhibition, % at 8.3 µM;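 active = inhibition above the campaign cutoff, the mean of compounds within control limits plus 3 SD, cut at about 14% in these data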;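 note: 100% = median FP of high control wells holding Aha-Tn7 inhibitor peptide; displacers lower polarization since freed probe rises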
Tn7 DDE ctr: DD(E)-Tn7 binding inhibition, counter-screen; shares compounds with Tn7 DDE FP; fibrin DD(E), TRITC-Tn7 probe displacement, fluorescence polarization; inhibition, % at 8.3 µM; actives 3% (n = 460);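 active = inhibition above the cutoff, the mean of compounds lying between the control bounds plus 3 SD of those compounds, cut at about 17% in these data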;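 note: 0% = median of compound sample wells and 100% = excess unlabeled Aha-Tn7 peptide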
* = called active by the depositor; . = no result shown.

SMILES	CendR NRP1 mod	KLK7 zymogen act	PLC-beta3 inh	Tn7 DDE FP	PLCg1 inh	DDE Tn6 FP inh	DDE Tn7 confirm	Tn7 DDE ctr
CC(C)(C)c1cc(C(=O)N/N=C/c2ccc(F)cc2)n(-c2ccccc2)n1	-5	0	0	14*	5	3	3	-1
CCOc1ccc(CCN2C(=S)N([C@@H](Cc3ccc(O)cc3)CN3CCC[C@@H]3CN3C(=S)NC[C@@H]3CC(C)C)C[C@@H]2CC(C)C)cc1	4	0	5	14*	2	-1	10	3
O=C(Nc1ccccc1N1CCCCC1)c1cccc(Cl)c1	-2	0	-3	14*	1	0	-2	-8
Cc1onc(C(=O)Nc2sc3c(c2C(N)=O)CCCC3)c1[N+](=O)[O-]	-3	0	-19	16*	-5	1	3	0
O=C(Nc1ccc(Cl)c(Cl)c1)c1cccc2c1-c1ccccc1C2=O	.	0	3	-9	1	1	.	.
Cc1nn(C(C)C(=O)O)c(C)c1[N+](=O)[O-] (configuration not stated)	4	0	4	2	1	-6	.	.
O=C(Nc1cccc(Cl)c1)N1CCCC1	-2	-1	2	14*	1	6	0	-2
C[C@H]1[C@@H](NC(=O)c2ccc(C(C)(C)C)cc2)CC[C@@]23CCCN2C(=O)CCC[C@@H]13	.	.	2	-2	4	0	.	.
COc1cccc(-c2nnc3n2N=C(c2ccc(Cl)cc2)CS3)c1	.	1	3	5	0	-4	.	.
COC(=O)C(C(C)C)N(Cc1cc(OC)cc(OC)c1)S(=O)(=O)CCl (configuration not stated)	8	1	3	15*	-1	1	0	-4
Nc1ccn([C@@H]2O[C@H](C(=O)N[C@H](Cc3ccccc3)C(=O)NCc3cccc4c3OCO4)[C@@H](O)[C@H]2O)c(=O)n1	.	-1	3	4	-1	6	.	.
CCCCC(=O)Nc1ccc(N2CCCC2)cc1	-26	1	-13	-3	-14	-11	.	.
CCCCCC/C(C)=C1/SC(=S)NC1=O	-125	-1	-2	-7	-1	-5	.	.
CC(=O)CC[C@H]1CC[C@]2(CCCN(C(=O)c3ccco3)C2)O1	.	0	3	-1	0	0	.	.
Cn1c(=O)c(Nc2ccc(O)cc2)c2c3c(cccc31)C(=O)c1ccccc1-2	81*	0	-89	16*	-67	3	9	5
O=C(NC1CCCCN(Cc2cccc(F)c2)C1=O)c1cccc(F)c1 (configuration not stated)	.	-1	0	8	-1	-5	.	.
COC(=O)C1CN(Cc2ccc(F)cc2)CCS(=O)(=O)N1Cc1ccccc1 (configuration not stated)	.	-1	6	-5	5	0	.	.
CCOc1ccccc1NC(=O)COC(=O)c1ccccc1SCC(=O)N1CCCC1	-2	0	-1	-4	0	-1	.	.
O=C(NCc1ccco1)c1ccc(N2CCCCC2)c([N+](=O)[O-])c1	4	0	4	3	1	-4	.	.
CCCCOCCCNC(=O)C[C@@H]1C(=O)N2CCCC3=C2[C@@]1(C(=O)OC)CCCC3	.	0	2	-2	-2	-9	.	.
Cc1nn(CCC(=O)NNC(=O)Nc2ccc(F)cc2)c(C)c1[N+](=O)[O-]	.	0	2	3	1	2	.	.
COCCN1CCCC(CNCc2cn(C)nc2-c2ccc(Oc3ccccc3)cc2)C1 (configuration not stated)	5	1	2	15*	4	2	-3	-6
O=C(Nc1cccc(S(=O)(=O)N2CCOCC2)c1)c1cn(-c2ccccc2)nc1-c1ccccc1	4	0	1	0	3	-6	.	.
Cc1noc(C)c1S(=O)(=O)Nc1ccc2c(c1)C(=O)N([C@@H](C)CO)C[C@H](C)[C@@H](CN(C)Cc1ccc(C(F)(F)F)cc1)OCCCC[C@H](C)O2	-9	0	4	14*	2	-4	3	2
Cn1cccc1C(=O)OCC(=O)NCc1ccc2c(c1)OCO2	7	0	-14	21*	-3	-3	4	3
SMILES	CendR NRP1 mod	KLK7 zymogen act	PLC-beta3 inh	Tn7 DDE FP	PLCg1 inh	DDE Tn6 FP inh	DDE Tn7 confirm	Tn7 DDE ctr
O=C(C(=Cc1ccccc1)c1ccccc1)c1ccccc1	6	0	3	16*	3	10	0	-1
CCOc1ccc(-n2c(SCC(=O)Nc3ccc(S(=O)(=O)Nc4cc(C)nc(C)n4)cc3)nnc2-c2ccc(OC)cc2)cc1	.	1	-2	6	3	0	.	.
COc1ccc(-c2cc(N3CCCC3)n3ncnc3n2)cc1	9	-1	-19	2	-18	3	.	.
COc1ccccc1CN1C[C@@H]2C[C@@H](c3ccccc3C)N3CCC[C@@]23C1=O	0	0	-3	16*	-2	4	-2	-4
C=CCSC1=N/C(=C\c2ccc3c(c2)OCO3)C(=O)S1	13	-1	-1	9	-1	0	.	.
COc1ccccc1NS(=O)(=O)c1cccc(C(=O)NCC(c2ccco2)N(C)C)c1 (configuration not stated)	0	0	-11	14*	-8	10	-1	0
O=C(CN(C(=O)OCC1c2ccccc2-c2ccccc21)[C@@H](Cc1ccccc1)C(=O)O)OCc1ccc(C(=O)NCc2ccccc2)cc1	.	0	-4	2	1	-4	.	.
COCCNC(=O)c1[nH]c(C(F)(F)F)nc1-c1ccccc1	1	0	1	15*	0	2	8	2
COc1ccc(-c2ccc(C(=O)NC3CCCCC3)c3occc23)c(C)c1	-6	-1	-10	16*	-5	4	10	6

Source: PubChem BioAssay
